The source made the active and inactive calls.
Assays:
[1] = system: Canis familiaris; experiment: Tested for antiarrhythmic property by measuring ability to decrease heart rate (drug free) is compared to Lidocaine using doses (3 and 6 mg/kg).; format: functional, Canis lupus familiaris
Outline: (§1)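 Mongrel dogs (about 12–25 kg), 1–4 days after coronary occlusion infarction, under sodium pentobarbital (~30 mg/kg) with 12-lead ECG monitoring. Agents and lidocaine were given iv at 3 and 6 mg/kg. Programmed ventricular stimulation was applied at baseline, about 2–5 min after each dose, and at 30 min. SVT was defined as ≥250 beats/min lasting ≥30 s. Pre means drug-free; post means after dosing.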

[2] = system: Canis familiaris; experiment: Tested for antiarrhythmic property by measuring ability to decrease heart rate (post drug) is compared to Lidocaine using doses (3 and 6 mg/kg); format: functional, Canis lupus familiaris; outline: as §1
[3] = system: Canis familiaris; experiment: Tested for antiarrhythmic property by measuring ability to decrease Mean blood pressure (drug free) is compared to Lidocaine using doses(3 and 6 mg/kg).; format: functional, Canis lupus familiaris; outline: as §1
[4] = system: Canis familiaris; experiment: Tested for antiarrhythmic property by measuring ability to decrease Mean blood pressure(post drug) is compared to Lidocaine using doses(3 and 6 mg/kg); format: functional, Canis lupus familiaris; outline: as §1
[5] = system: Canis familiaris; experiment: Antiarrhythmic property Nonsustained ventricular tachycardia is compared to lidocaine(2) using dose of (3 and 6 mg/kg); format: functional, Canis lupus familiaris, Heart; outline: as §1
[6] = system: Canis familiaris; experiment: Antiarrhythmic property is compared to lidocaine(2) using doses(3 and 6 mg/kg). Time required for the ventricular myocardium to undergo depolarization and repolarization (drug free); format: functional, Canis lupus familiaris; outline: as §1
[7] = system: Canis familiaris; experiment: Antiarrhythmic property ventricular effective refractory period(post drug) is compared to lidocaine(2) using doses(3 and 6 mg/kg); format: functional, Canis lupus familiaris, Heart; outline: as §1
[8] = system: Canis familiaris; experiment: Antiarrhythmic property A-V nodal conduction time(post drug) is compared to lidocaine(2) using doses(3 and 6 mg/kg); format: functional, Canis lupus familiaris, Heart; outline: as §1
[9] = system: Canis familiaris; experiment: Tested for antiarrhythmic property by measuring ability to decrease heart rate(post drug) is compared to Lidocaine using doses(3 and 6 mg/kg).; format: functional, Canis lupus familiaris; outline: as §1
[10] = system: Canis familiaris; experiment: Tested for antiarrhythmic property by measuring ability to decrease heart rate(drug free) is compared to Lidocaine using doses (3 and 6 mg/kg).; format: functional, Canis lupus familiaris; outline: as §1
[11] = system: Canis familiaris; experiment: Antiarrhythmic property A-V nodal conduction time(drug free) is compared to lidocaine(2) using doses(3 and 6 mg/kg); format: functional, Canis lupus familiaris, Heart; outline: as §1
[12] = system: Canis familiaris; experiment: (§2) Antiarrhythmic property ventricular effective refractory period(drug free) is compared to lidocaine(2) using doses(3 and 6 mg/kg); format: functional, Canis lupus familiaris, Heart; outline: as §1
[13] = system: Canis familiaris; experiment: Antiarrhythmic property is compared to lidocaine(2) using doses(3 and 6 mg/kg). Time required for the ventricular myocardium to undergo depolarization and repolarization ((post drug); format: functional, Canis lupus familiaris; outline: as §1
[14] = system: Canis familiaris; experiment: Antiarrhythmic property Heart rate (drug free) is compared to Lidocaine using doses (3 and 6 mg/kg).; format: functional, Canis lupus familiaris
Outline: (§3)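 Mongrel dogs (~12–25 kg), 1–4 days after coronary occlusion leaving a surviving epicardial rim, anesthetized with sodium pentobarbital (~30 mg/kg). 12-lead ECG monitored throughout. Agent given iv at 3 and 6 mg/kg. Parameters recorded before (drug free) and after dosing. Programmed electrical stimulation tested SVT inducibility (≥250 beats/min, ≥30 s) at baseline, ~2–5 min after each dose, and at 30 min.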

[15] = system: Canis familiaris; experiment: Antiarrhythmic property Mean blood pressure (drug free) is compared to Lidocaine using doses(3 and 6 mg/kg).; format: functional, Canis lupus familiaris; outline: as §3
[16] = system: Canis familiaris; experiment: as §2; format: functional, Canis lupus familiaris, Heart; outline: as §3; remark: listed apart in the source
[17] = system: Canis familiaris; experiment: (§4) Antiarrhythmic property His-Purkinje conduction time(post drug) is compared to lidocaine(2) using doses(3 and 6 mg/kg); format: functional, Canis lupus familiaris, His-Purkinje system; outline: as §1
[18] = system: Canis familiaris; experiment: Antiarrhythmic property Heart rate (post drug) is compared to Lidocaine using doses(3 and 6 mg/kg). system.; format: functional, Canis lupus familiaris; outline: as §3
[19] = system: Canis familiaris; experiment: Antiarrhythmic property Nonsustained ventricular tachycardia is compared to lidocaine(2) using doses(3 and 6 mg/kg); format: functional, Canis lupus familiaris, Heart; outline: as §3
[20] = system: Canis familiaris; experiment: Antiarrhythmic property Mean blood pressure(post drug) is compared to Lidocaine using doses(3 and 6 mg/kg); format: functional, Canis lupus familiaris; outline: as §3
[21] = system: Canis familiaris; experiment: Antiarrhythmic properties are compared to lidocaine(2) using doses(3 and 6 mg/kg) measures His-Purkinje conduction time(drug free); format: functional, Canis lupus familiaris, His-Purkinje system; outline: as §3
[22] = system: Canis familiaris; experiment: Antiarrhythmic property is compared to lidocaine(2) using doses(3 and 6 mg/kg). Time required for the ventricular myocardium to undergo depolarization and repolarization ((post drug); No effect; format: functional, organism-based; design: dose 6 mg/kg; settings: Canis lupus familiaris; outline: as §3
[23] = system: Canis familiaris; experiment: Antiarrhythmic property A-V nodal conduction time(drug free) is compared to lidocaine(2) using doses(3 and 6 mg/kg); No effect; format: functional, organism-based; design: dose 6 mg/kg; settings: Canis lupus familiaris; Heart; outline: as §3
[24] = system: Canis familiaris; experiment: Antiarrhythmic properties are compared to lidocaine(2) using doses(3 and 6 mg/kg). Time required for the ventricular myocardium to undergo depolarization and repolarization (drug free); No effect; format: functional, organism-based; design: dose 6 mg/kg; settings: Canis lupus familiaris; outline: as §3
[25] = system: Canis familiaris; experiment: Antiarrhythmic property A-V nodal conduction time(post drug) is compared to lidocaine(2) using dose (3 and 6 mg/kg); No effect; format: functional, organism-based; design: dose 6 mg/kg; settings: Canis lupus familiaris; Heart; outline: as §3
[26] = system: Canis familiaris; experiment: Antiarrhythmic properties are compared to lidocaine(2) using doses(3 and 6 mg/kg). Time required for the ventricular myocardium to undergo depolarization and repolarization ((post drug); No effect; format: functional, organism-based; design: dose 6 mg/kg; settings: Canis lupus familiaris; outline: as §3
[27] = system: Canis familiaris; experiment: Antiarrhythmic property is compared to lidocaine(2) using doses(3 and 6 mg/kg). Time required for the ventricular myocardium to undergo depolarization and repolarization (drug free); No effect; format: functional, organism-based; design: dose 6 mg/kg; settings: Canis lupus familiaris; outline: as §3
[28] = system: Canis familiaris; experiment: Antiarrhythmic property ventricular effective refractory period(drug free) is compared to lidocaine(2) using doses(3 and 6 mg/kg); No effect; format: functional, organism-based; design: dose 6 mg/kg; settings: Canis lupus familiaris; Heart; outline: as §3
[29] = system: Canis familiaris; experiment: Antiarrhythmic property ventricular effective refractory period(post drug) is compared to lidocaine(2) using doses(3 and 6 mg/kg); No effect; format: functional, organism-based; design: dose 6 mg/kg; settings: Canis lupus familiaris; Heart; outline: as §3
[30] = system: Canis familiaris; experiment: Tested for antiarrhythmic property by measuring ability to decrease Mean blood pressure (post drug) is compared to Lidocaine using doses(3 and 6 mg/kg); format: functional, Canis lupus familiaris; outline: as §1
[31] = system: Canis familiaris; experiment: Antiarrhythmic property His-Purkinje conduction time(post drug) is compared to lidocaine(2) using doses(3 and 6 mg/kg); No effect; format: functional, organism-based; design: dose 6 mg/kg; settings: Canis lupus familiaris; His-Purkinje system; outline: as §1
[32] = system: Canis familiaris; experiment: Antiarrhythmic property His-Purkinje conduction time(drug free) is compared to lidocaine(2) using doses(3 and 6 mg/kg); No effect; format: functional, organism-based; design: dose 6 mg/kg; settings: Canis lupus familiaris; His-Purkinje system; outline: as §1
[33] = system: Canis familiaris; experiment: Antiarrhythmic property A-V nodal conduction time(post drug) is compared to lidocaine(2) using dose (3 and 6 mg/kg); format: functional, Canis lupus familiaris, Heart; outline: as §1
[34] = system: Canis familiaris; experiment: as §4; format: functional, Canis lupus familiaris, His-Purkinje system; outline: as §1; remark: listed apart in the source
[35] = system: Canis familiaris; experiment: Antiarrhythmic property His-Purkinje conduction time(drug free) is compared to lidocaine(2) using doses(3 and 6 mg/kg); format: functional, Canis lupus familiaris, His-Purkinje system; outline: as §1

| SMILES | MBP [3] [mmHg] | MBP [4] [mmHg] | QT [6] [ms] | VERP [7] [ms] | AH interval [8] [ms] | HR [9] [beats min-1] | HR [10] [beats min-1] | AH interval [11] [ms] | VERP [12] [ms] | QT [13] [ms] | also measured |
| --- | --- | --- | --- | --- | --- | --- | --- | --- | --- | --- | --- |
| CC(C)N1CC2CC(CN(C(=O)c3ccc(NS(C)(=O)=O)cc3)C2)C1 | 70 | 50 | – | – | – | – | – | – | – | – | HR [1]: 150 beats min-1; HR [2]: 150 beats min-1; NSVT [5]: 6 mg/kg |
| CC(C)N1CC2CC(CN(C(=O)c3ccc([N+](=O)[O-])cc3)C2)C1.Cl | 95 | 75 | 220 | 230 | 75 | 100 | 130 | 60 | 160 | 260 | NSVT [12]: 6 mg/kg |
| c1ccc(CN2CC3CSCC(C3)C2)cc1 [listing 1 of 2 here] | – | – | – | – | – | – | – | – | – | – | HR [14]: 162 beats min-1; MBP [15]: 98 mmHg; VERP [16]: 142 ms; HV interval [17]: 40 ms; HR [18]: 162 beats min-1; NSVT [19]: 3 mg/kg; VERP [19]: 163 ms; MBP [20]: 120 mmHg; HV interval [21]: 30 ms |
| c1ccc(CN2CC3CSCC(C3)C2)cc1 [listing 2 of 2 here] | – | – | – | – | – | – | – | – | – | – | QT [22]: inactive; AH interval [23]: inactive; QT [24]: inactive; AH interval [25]: inactive; QT [26]: inactive; QT [27]: inactive; VERP [28]: inactive; VERP [29]: inactive |
| O=C(c1ccc(Cl)cc1)N1CC2CC(CN(CC3CC3)C2)C1 | 88 | – | 215 | – | – | 105 | – | 60 | 170 | 250 | MBP [30]: 98 mmHg; HV interval [31]: inactive; HR [1]: 125 beats min-1; HV interval [32]: inactive; AH interval [33]: 68 ms; VERP [5]: 220 ms |
| CC(C)N1CC2CC(CN(C(=O)c3ccc(-n4ccnc4)cc3)C2)C1 | 94 | 84 | 196 | 187 | 66 | 110 | 148 | 57 | 144 | 288 | HV interval [34]: 37 ms; HV interval [35]: 32 ms |
| CC(C)N1CC2CC(CN(C(=O)c3ccc(N)cc3)C2)C1.Cl.Cl | 100 | 77 | 210 | 220 | 65 | 115 | 130 | 55 | – | 220 | NSVT [12]: 6 mg/kg |

From ChEMBL document CHEMBL1129356, “Novel 3,7-diheterabicyclo[3.3.1]nonanes that possess predominant class III antiarrhythmic activity in 1-4 day post infarction dog models: X-ray diffraction analysis of 3-[4-(1H-imidazol-1-yl)benzoyl]-7-isopropyl-3,7-diazabicyclo[3.3.1]nona ne dihydroperchlorate” (1996)
